Measurements from ChEMBL document CHEMBL1909601, “Synthesis and structure-activity relationship studies of dihydronaphthyridinediones as a novel structural class of potent and selective PDE7 inhibitors” (Bioorg Med Chem Lett, 2011).

Tests used:
[1] = biological target: High affinity 3',5'-cyclic-AMP phosphodiesterase 7A (Homo sapiens, UniProt Q13946); assay: Inhibition of human recombinant PDE7A1 expressed in baculovirus infected insect Sf21 cells after 30 mins by scintillation proximity assay
Outline: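 Full-length human recombinant PDE7A1 produced in baculovirus-infected Sf21 cells. SPA read-out with [3H]-cAMP at 20 nM in 80 mM Tris/10 mM MgSO4, pH 7.4. Reaction run 30 min at 37 °C before bead addition and scintillation counting. Background measured without enzyme. IC50 derived.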

[2] = biological target: 3',5'-cyclic-AMP phosphodiesterase 4A (Homo sapiens, UniProt P27815); assay: Inhibition of human recombinant PDE4A4 expressed in baculovirus infected insect Sf21 cells after 30 mins by scintillation proximity assay
Chain of 3',5'-cyclic-AMP phosphodiesterase 4A (P27815 whole entry): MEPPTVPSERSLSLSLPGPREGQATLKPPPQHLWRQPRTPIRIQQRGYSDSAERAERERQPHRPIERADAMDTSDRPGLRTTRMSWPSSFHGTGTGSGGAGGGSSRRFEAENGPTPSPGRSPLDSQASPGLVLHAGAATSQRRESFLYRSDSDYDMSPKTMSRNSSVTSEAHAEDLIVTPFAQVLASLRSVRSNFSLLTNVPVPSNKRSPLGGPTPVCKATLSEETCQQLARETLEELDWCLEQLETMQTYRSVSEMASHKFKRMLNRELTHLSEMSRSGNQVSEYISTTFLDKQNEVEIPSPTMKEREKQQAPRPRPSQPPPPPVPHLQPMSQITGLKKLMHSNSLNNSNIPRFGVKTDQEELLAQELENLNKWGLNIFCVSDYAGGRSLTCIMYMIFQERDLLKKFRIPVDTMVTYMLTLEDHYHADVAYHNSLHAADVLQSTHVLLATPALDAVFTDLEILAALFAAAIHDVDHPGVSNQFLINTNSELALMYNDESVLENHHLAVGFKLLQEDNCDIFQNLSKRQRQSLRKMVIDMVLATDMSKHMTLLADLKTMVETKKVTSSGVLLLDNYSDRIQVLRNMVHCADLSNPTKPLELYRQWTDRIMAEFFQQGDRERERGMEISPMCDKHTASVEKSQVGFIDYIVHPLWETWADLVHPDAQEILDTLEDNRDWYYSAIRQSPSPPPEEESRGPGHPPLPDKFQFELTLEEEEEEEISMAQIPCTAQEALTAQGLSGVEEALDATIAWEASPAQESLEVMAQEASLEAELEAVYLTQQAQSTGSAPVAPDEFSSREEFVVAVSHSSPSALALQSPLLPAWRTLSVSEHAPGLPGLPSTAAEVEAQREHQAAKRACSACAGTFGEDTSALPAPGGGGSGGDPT
Outline: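 Full-length human recombinant enzyme expressed in baculovirus-infected Sf21 cells. Scintillation proximity assay with 500 nM [3H]-cAMP substrate in 80 mM Tris/10 mM MgSO4, pH 7.4. Incubated 30 min at 37 °C, then SPA beads added and plates counted. Background taken in presence of 10 µM rolipram. IC50 reported.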

Chain of High affinity 3',5'-cyclic-AMP phosphodiesterase 7A (Q13946 whole entry): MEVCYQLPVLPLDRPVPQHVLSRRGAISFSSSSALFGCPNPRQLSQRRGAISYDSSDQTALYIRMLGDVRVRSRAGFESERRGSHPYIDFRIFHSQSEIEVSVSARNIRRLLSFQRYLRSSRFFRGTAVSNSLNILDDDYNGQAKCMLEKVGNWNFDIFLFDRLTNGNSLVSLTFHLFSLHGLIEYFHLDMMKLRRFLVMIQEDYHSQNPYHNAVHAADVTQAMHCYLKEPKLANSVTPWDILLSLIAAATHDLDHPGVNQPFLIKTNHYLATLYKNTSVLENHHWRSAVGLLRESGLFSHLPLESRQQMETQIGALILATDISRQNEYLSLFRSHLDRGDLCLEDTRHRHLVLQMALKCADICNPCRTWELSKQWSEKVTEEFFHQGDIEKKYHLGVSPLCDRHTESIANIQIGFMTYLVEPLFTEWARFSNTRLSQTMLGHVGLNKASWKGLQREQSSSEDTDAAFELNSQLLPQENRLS

O=C(Nc1ccc(OC(F)F)cc1)c1cn(Cc2c(F)cccc2F)c2ccc(=O)[nH]c2c1=O was tested, and the IC50 [1] was 71 nM and the IC50 [2] was 568 nM.

With CC(=O)c1ccc(NC(=O)c2cn(Cc3c(F)cccc3F)c3ccc(=O)[nH]c3c2=O)cc1 the IC50 [1] was 29 nM and the IC50 [2] was > 1000 nM.

For O=C(Nc1ccc(OC(F)(F)F)cc1)c1cn(Cc2c(F)cccc2F)c2ccc(=O)[nH]c2c1=O, the IC50 [1] was 90 nM and the IC50 [2] was > 1000 nM.

With COc1cc(NC(=O)c2cn(Cc3c(F)cccc3F)c3ccc(=O)[nH]c3c2=O)cc(OC)c1OC the IC50 [1] was 18 nM and the IC50 [2] was 516 nM.

Compound O=C(Nc1ccc(N2CCOCC2)cc1)c1cn(Cc2c(F)cccc2F)c2ccc(=O)[nH]c2c1=O has an IC50 [1] of 22 nM and an IC50 [2] of 506 nM.

Work on NC(=O)c1ccc(NC(=O)c2cn(Cc3c(F)cccc3F)c3ccc(=O)[nH]c3c2=O)cc1 yielded an IC50 [1] of 49 nM and an IC50 [2] of 201 nM.

In the case of COc1ccc2c(n1)c(=O)c(C(=O)Nc1ccc(N3CCOCC3)cc1)cn2Cc1c(F)cccc1F, the IC50 [1] is reported as > 5000 nM and the IC50 [2] is reported as > 5000 nM.

CSc1ccc(NC(=O)c2cn(Cc3c(F)cccc3F)c3ccc(=O)[nH]c3c2=O)cc1 was tested, and the IC50 [1] was 86 nM and the IC50 [2] was > 1000 nM.

Compound CNC(=O)c1ccc(NC(=O)c2cn(Cc3c(F)cccc3F)c3ccc(=O)[nH]c3c2=O)cc1 has an IC50 [1] of 29 nM and an IC50 [2] of 560 nM.

With O=C(Nc1ccc(N2CCOCC2)cc1)c1cn(Cc2ccccc2Cl)c2ccc(=O)[nH]c2c1=O the IC50 [1] was 767 nM and the IC50 [2] was > 1000 nM.

In the case of COc1cc(NC(=O)c2cn(Cc3ccc(F)cc3)c3ccc(=O)[nH]c3c2=O)cc(OC)c1OC, the IC50 [1] is reported as 868 nM and the IC50 [2] is reported as > 1000 nM.

Cc1ccccc1Cn1cc(C(=O)Nc2ccc(N3CCOCC3)cc2)c(=O)c2[nH]c(=O)ccc21 was tested, and the IC50 [1] was 266 nM and the IC50 [2] was > 1000 nM.

With O=C(Nc1ccc(N2CCOCC2)cc1)c1cn(Cc2ccccc2)c2ccc(=O)[nH]c2c1=O the IC50 [1] was 712 nM and the IC50 [2] was > 1000 nM.

For COc1cc(NC(=O)c2cn(Cc3ccccc3F)c3ccc(=O)[nH]c3c2=O)cc(OC)c1OC, the IC50 [1] was 206 nM and the IC50 [2] was > 1000 nM.

With CCN(CC)c1ccc(NC(=O)c2cn(Cc3c(F)cccc3F)c3ccc(=O)[nH]c3c2=O)cc1 the IC50 [1] was 46 nM and the IC50 [2] was 442 nM.

With O=C(Nc1ccc(N2CCOCC2)cc1)c1cn(Cc2cc(F)cc(F)c2)c2ccc(=O)[nH]c2c1=O the IC50 [1] was > 1000 nM and the IC50 [2] was > 1000 nM.

With O=C(Nc1ccc(S(=O)(=O)Nc2nccs2)cc1)c1cn(Cc2c(F)cccc2F)c2ccc(=O)[nH]c2c1=O the IC50 [1] was 25 nM and the IC50 [2] was 481 nM.

In the case of O=C(Nc1ccc(S(=O)(=O)Nc2nccs2)cc1)c1cn(Cc2c(F)cccc2Cl)c2ccc(=O)[nH]c2c1=O, the IC50 [1] is reported as 32 nM and the IC50 [2] is reported as 274 nM.

In the case of COc1ccc(NC(=O)c2cn(Cc3c(F)cccc3F)c3ccc(=O)[nH]c3c2=O)cc1, the IC50 [1] is reported as 151 nM and the IC50 [2] is reported as > 1000 nM.

Work on CNc1ccc(NC(=O)c2cn(Cc3c(F)cccc3F)c3ccc(=O)[nH]c3c2=O)cc1 yielded an IC50 [1] of 82 nM and an IC50 [2] of 994 nM.

Work on O=C(Nc1ccc(C(=O)N2CCOCC2)cc1)c1cn(Cc2c(F)cccc2F)c2ccc(=O)[nH]c2c1=O yielded an IC50 [1] of 188 nM and an IC50 [2] of 1060 nM.

With O=C(Nc1ccc(N2CCOCC2)cc1)c1cn(Cc2ccc(F)cc2F)c2ccc(=O)[nH]c2c1=O the IC50 [1] was > 1000 nM and the IC50 [2] was > 1000 nM.

In the case of O=C(Nc1c(F)cccc1F)c1cn(Cc2c(F)cccc2F)c2ccc(=O)[nH]c2c1=O, the IC50 [1] is reported as > 1000 nM and the IC50 [2] is reported as 219 nM.

In the case of COc1cc(NC(=O)c2cn(Cc3ccccc3Cl)c3ccc(=O)[nH]c3c2=O)cc(OC)c1OC, the IC50 [1] is reported as 178 nM and the IC50 [2] is reported as > 1000 nM.

N#Cc1ccc(NC(=O)c2cn(Cc3c(F)cccc3F)c3ccc(=O)[nH]c3c2=O)cc1 was tested, and the IC50 [1] was 96 nM and the IC50 [2] was > 1000 nM.

With O=C(Nc1ccc(C(F)(F)F)cc1)c1cn(Cc2c(F)cccc2F)c2ccc(=O)[nH]c2c1=O the IC50 [1] was 300 nM and the IC50 [2] was > 1000 nM.

In the case of COc1cc(NC(=O)c2cn(Cc3c(F)cccc3F)c3ccc(=O)[nH]c3c2=O)cc(OC)c1, the IC50 [1] is reported as 212 nM and the IC50 [2] is reported as > 1000 nM.

In the case of COc1ccc(NC(=O)c2cn(Cc3c(F)cccc3Cl)c3ccc(=O)[nH]c3c2=O)cc1Cl, the IC50 [1] is reported as 34 nM and the IC50 [2] is reported as > 1000 nM.

In the case of CS(=O)(=O)c1ccc(NC(=O)c2cn(Cc3c(F)cccc3F)c3ccc(=O)[nH]c3c2=O)cc1, the IC50 [1] is reported as 27 nM and the IC50 [2] is reported as > 1000 nM.
